Reference: ChEMBL document CHEMBL1121898, “Potential antiestrogens. Synthesis and evaluation of mammary tumor inhibiting activity of 1,2-dialkyl-1,2-bis(3'-hydroxyphenyl)ethanes” (1981)
One block for each compound: values may come before it. Activity calls are given as the source filed them.

Assays:
Rattus norvegicus [1] = organism: Rattus norvegicus; assay: Percent change in DMBA-induced hormone-dependent mammary carcinoma tumor area at 9 mg after 28 days; assay type: functional
How it was run: (§1)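 DMBA-induced, hormone-dependent mammary adenocarcinoma in SD rats. Rats bearing at least one tumor >140 mm² were placed in groups of ten. Compound was given sc as a single dose (mg/kg) daily Monday–Thursday and a double dose on Friday. Tumors were counted at the start and as new tumors; responses were scored as complete remission (not palpable), partial remission (≥50% reduction), no change or progression. Tumor area and body weight were recorded as % change.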

Rattus norvegicus [2] = organism: Rattus norvegicus; assay: Percent change in DMBA-induced hormone-dependent mammary carcinoma tumor area at 2.25 mg after 28 days; assay type: functional; how it was run: as §1
Rattus norvegicus [3] = organism: Rattus norvegicus; assay: Number of DMBA-induced hormone-dependent mammary carcinoma tumors in ovariectomised rats; assay type: functional
How it was run: (§2)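 DMBA-induced, hormone-dependent mammary adenocarcinoma in SD rats, with ovariectomy as the treatment. Rats bearing at least one tumor >140 mm² were placed in groups of ten. Tumors were counted at the start and as new tumors. Responses were scored as complete remission, partial remission (≥50% size reduction), no change or progression, with % change in tumor area and body weight.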

Rattus norvegicus [4] = organism: Rattus norvegicus; assay: Final number of DMBA-induced hormone-dependent mammary carcinoma tumors in rats at 2.25 mg; assay type: functional
How it was run: (§3)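 Sprague-Dawley rats carrying DMBA-induced, hormone-dependent mammary adenocarcinoma, at least one tumor >140 mm², were placed in groups of ten. Compounds were given sc, with doses in mg/kg: a single daily dose Monday to Thursday and a double dose on Friday. Ovariectomy served as a comparator group. New tumors arising during the test were counted.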

Rattus norvegicus [5] = organism: Rattus norvegicus; assay: Partial remission of DMBA-induced hormone-dependent mammary carcinoma tumors in rats at 9 mg; assay type: functional; how it was run: as §1
Rattus norvegicus [6] = organism: Rattus norvegicus; assay: Percent unchanged tumor size of DMBA-induced hormone-dependent mammary carcinoma tumors in rats at 9 mg; assay type: functional
Rattus norvegicus [7] = organism: Rattus norvegicus; assay: Percent unchanged tumor size of DMBA-induced hormone-dependent mammary carcinoma tumors in rats at 2.25 mg; assay type: functional
Rattus norvegicus [8] = organism: Rattus norvegicus; assay: Percent unchanged tumor size of DMBA-induced hormone-dependent mammary carcinoma tumors in rats at 4.5 mg; assay type: functional
Rattus norvegicus [9] = organism: Rattus norvegicus; assay: Progression of DMBA-induced hormone-dependent mammary carcinoma tumors in ovariectomised rats; assay type: functional; how it was run: as §2
Rattus norvegicus [10] = organism: Rattus norvegicus; assay: Initial tumor number of DMBA-induced hormone-dependent mammary carcinoma in rats at 2.25 mg; assay type: functional; how it was run: as §1
MCF7 [11] = assay: Inhibition of estrogen receptor positive MCF-7 cell proliferation as cell number after 10 days at 10e-7 M and 10e-7 M 17-beta-estradiol; assay type: functional, Homo sapiens
How it was run: (§4)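 MCF-7 cells were grown in McCoy's 5a medium with fetal bovine serum stripped by DCC (0.5 h, 45 °C). Compounds were dissolved in ethanol (final ≤0.5%) and diluted in complete medium. Cells were seeded at 5×10^4 cells/plate. On day 10, three replicate plates per group were counted by Coulter counter, three counts per plate. Percent T/C = test/control. In a retest, compounds were given at 10^-7 M with 17β-estradiol at 10^-7 or 10^-8 M.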

[12] = target: T1, Estrogen receptor (Mus musculus) (UniProt O08537+P19785); assay: Antiestrogenic activity in uterotrophic test in mice at 500 ug; assay type: functional
T1 sequence (O08537 whole entry, looked up): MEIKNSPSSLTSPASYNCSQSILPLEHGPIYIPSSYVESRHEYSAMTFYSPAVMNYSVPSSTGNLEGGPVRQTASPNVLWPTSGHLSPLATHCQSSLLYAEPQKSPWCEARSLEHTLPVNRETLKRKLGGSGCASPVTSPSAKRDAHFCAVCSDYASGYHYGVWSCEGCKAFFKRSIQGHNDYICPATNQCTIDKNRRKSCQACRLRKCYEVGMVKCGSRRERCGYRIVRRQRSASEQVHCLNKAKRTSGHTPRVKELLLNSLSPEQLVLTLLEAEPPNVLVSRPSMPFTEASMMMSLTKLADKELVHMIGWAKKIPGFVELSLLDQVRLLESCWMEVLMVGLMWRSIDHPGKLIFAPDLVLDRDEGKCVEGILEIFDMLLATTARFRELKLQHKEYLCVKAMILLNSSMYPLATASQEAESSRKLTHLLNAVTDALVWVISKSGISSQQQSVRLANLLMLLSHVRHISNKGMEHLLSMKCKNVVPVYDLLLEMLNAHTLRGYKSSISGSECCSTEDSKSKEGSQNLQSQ
T1 sequence (P19785 whole entry, looked up): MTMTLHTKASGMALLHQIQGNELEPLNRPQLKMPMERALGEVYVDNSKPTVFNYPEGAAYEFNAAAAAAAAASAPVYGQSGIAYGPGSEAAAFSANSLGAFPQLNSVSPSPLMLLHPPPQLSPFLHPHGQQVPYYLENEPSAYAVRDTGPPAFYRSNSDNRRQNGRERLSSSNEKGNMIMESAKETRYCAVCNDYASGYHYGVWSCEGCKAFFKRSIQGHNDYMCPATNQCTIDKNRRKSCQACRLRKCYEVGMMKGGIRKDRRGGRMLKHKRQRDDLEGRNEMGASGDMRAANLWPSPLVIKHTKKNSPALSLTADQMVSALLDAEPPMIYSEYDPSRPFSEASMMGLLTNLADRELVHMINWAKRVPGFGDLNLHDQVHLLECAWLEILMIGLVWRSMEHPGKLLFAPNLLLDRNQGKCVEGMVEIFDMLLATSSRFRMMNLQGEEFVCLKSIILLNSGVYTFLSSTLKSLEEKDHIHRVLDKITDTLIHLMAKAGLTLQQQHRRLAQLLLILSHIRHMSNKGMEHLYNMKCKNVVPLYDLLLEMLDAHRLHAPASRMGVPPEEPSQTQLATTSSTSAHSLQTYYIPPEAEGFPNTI
How it was run: (§5)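 Immature female NMRI mice, 20 days old (14.5 ± 1.2 g), randomly grouped 10 per group. Each received a daily sc injection for 3 days of 0.1 mL olive oil solution containing test compound, together with estrone to stimulate uterine growth. Uteri were removed 24 h after the last injection and weighed. Results are reported as % inhibition of the estrone-stimulated uterine weight gain, mean ± SD.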

[13] = target: T1, Estrogen receptor (Mus musculus); assay: Estrogenic activity in uterotrophic test in mice at 0 ug; assay type: functional
How it was run: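 Uterine growth stimulation in immature female NMRI mice, 20 days old (14.5 ± 1.2 g), 10 per group. Test compound in 0.1 mL olive oil was given sc daily for 3 days. Uteri were excised 24 h after the final injection and weighed. Effect is reported as mean ± SD.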

[14] = target: T1, Estrogen receptor (Mus musculus); assay: Estrogenic activity in uterotrophic test in mice at 9 ug; assay type: functional
How it was run: (§6)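 Immature (20-day-old) female NMRI mice, 14.5 ± 1.2 g, randomized into groups of 10. Given the test compound sc daily for 3 days in 0.1 mL olive oil. Uteri removed 24 h after the last injection; uterine weight taken as the read-out, means ± SD. Dose in μg.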

[15] = target: T1, Estrogen receptor (Mus musculus); assay: Estrogenic activity in uterotrophic test in mice at 900 ug; assay type: functional; how it was run: as §6
Rattus norvegicus [16] = organism: Rattus norvegicus; assay: Percent change in body weight DMBA-induced hormone-dependent mammary carcinoma tumors in rats at 2.25 mg for 7 days; assay type: functional
Rattus norvegicus [17] = organism: Rattus norvegicus; assay: Percent change in body weight DMBA-induced hormone-dependent mammary carcinoma tumors in ovariectomised rats after 7 days; assay type: functional; how it was run: as §2
[18] = target: T1, Estrogen receptor (Mus musculus); assay: Inhibitory activity in mouse uterine weight test at 0.1 ug; assay type: functional
How it was run: (§7)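 Antiuterotrophic (Dorfman) assay in immature 20-day-old female NMRI mice, groups of 10. Uterine growth was stimulated with estrone (0.1 μg) and the test compound was given alongside it, sc daily for 3 days in 0.1 mL olive oil. Uteri were taken 24 h after the last dose. Uterine weight is reported as means ± SD and inhibition as % of the estrone-stimulated response.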

[19] = target: T1, Estrogen receptor (Mus musculus); assay: Inhibitory activity in mouse uterine weight test at 50 ug; assay type: functional; how it was run: as §7
Rattus norvegicus [20] = organism: Rattus norvegicus; assay: Percent unchanged tumor size of DMBA-induced hormone-dependent mammary carcinoma tumors in rats at 1 mg; assay type: functional
Rattus norvegicus [21] = organism: Rattus norvegicus; assay: Progression of DMBA-induced hormone-dependent mammary carcinoma tumors in rats at 2 mg; assay type: functional
Rattus norvegicus [22] = organism: Rattus norvegicus; assay: Progression of DMBA-induced hormone-dependent mammary carcinoma tumors in rats at 4 mg; assay type: functional
Rattus norvegicus [23] = organism: Rattus norvegicus; assay: Complete remission of DMBA-induced hormone-dependent mammary carcinoma tumors in rats at 2 mg; assay type: functional
How it was run: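 Female SD rats bearing DMBA-induced, hormone-dependent mammary adenocarcinoma, with at least one tumor >140 mm², were grouped in tens. Dosing was sc per kg body weight: a single dose daily Monday–Thursday and a double dose Friday. Ovariectomy served as the comparison arm. Complete remission was defined as a tumor no longer palpable. Body weight and tumor area changes were also recorded.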

Rattus norvegicus [24] = organism: Rattus norvegicus; assay: Initial tumor number of DMBA-induced hormone-dependent mammary carcinoma in rats at 2 mg; assay type: functional; how it was run: as §1
MCF7 [25] = assay: Inhibition of estrogen receptor positive MCF-7 cell proliferation as cell number after 10 days at 10e-7 M with 10e-7 M 17-beta-estradiol; assay type: functional, Homo sapiens; how it was run: as §4
Mus musculus [26] = organism: Mus musculus; assay: Vaginal cornification test in mice at 25 ug; predominant cellular component leucocytes (diestrus); assay type: functional, organism-based
Mus musculus [27] = organism: Mus musculus; assay: Vaginal cornification test in mice at 5 ug; predominant cellular component leucocytes (diestrus); assay type: functional, organism-based
How it was run: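 Female NMRI mice (~15 g) were ovariectomized; castration was confirmed at 10 days by leucocyte smears. Mice were primed with estradiol 3-benzoate 0.2 μg, and only responders showing estrus were kept. Groups of three received sc test compound in 0.1 mL olive oil daily for 3 days. Saline vaginal smears were taken 6, 24, 30, 48 and 54 h after the last dose and scored by Allen-Doisy.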

[28] = target: T1, Estrogen receptor (Mus musculus); assay: Antiestrogenic activity in uterotrophic test in mice at 2.5 ug (experiment 1); assay type: functional; how it was run: as §5
[29] = target: T1, Estrogen receptor (Mus musculus); assay: Antiestrogenic activity in uterotrophic test in mice at 25 ug (experiment 2); assay type: functional; how it was run: as §5
[30] = target: T1, Estrogen receptor (Mus musculus); assay: Antiestrogenic activity in uterotrophic test in mice at 50 ug (experiment 2); assay type: functional; how it was run: as §5
[31] = target: T1, Estrogen receptor (Mus musculus); assay: Estrogenic activity in uterotrophic test in mice at 8 ug (experiment 1); assay type: functional; how it was run: as §6
[32] = target: T1, Estrogen receptor (Mus musculus); assay: Inhibitory activity in mouse uterine weight test at 5 ug (experiment 1); assay type: functional; how it was run: as §7
Rattus norvegicus [33] = organism: Rattus norvegicus; assay: Final number of DMBA-induced hormone-dependent mammary carcinoma tumors in rats at 1 mg; assay type: functional; how it was run: as §3

Effect [12]: 23.9 | Effect [13]: 11.4 | Effect [14]: 13.9 | Effect [15]: 28.7 | inhibition [18]: 5% | inhibition [19]: 43%
Structure (SMILES): CCCC(c1cccc(O)c1)C(CCC)c1cccc(O)c1 (stereo not drawn)
Change (Rattus norvegicus [1]): -24% | Change (Rattus norvegicus [2]): 271% | No. of tumors (Rattus norvegicus [3]): 2 | No. of tumors (Rattus norvegicus [4]): 17 | Tumors (Rattus norvegicus [5]): 22% | Tumors (Rattus norvegicus [6]): 9% | Tumors (Rattus norvegicus [7]): 13% | Tumors (Rattus norvegicus [8]): 27% | Tumors (Rattus norvegicus [9]): 0% | No. of tumors (Rattus norvegicus [10]): 22 | Cell number (MCF7 [11]): 5600 | Change (Rattus norvegicus [16]): 0.4% | Change (Rattus norvegicus [17]): 3.6%

Effect [28]: 29.5 | Effect [29]: 28.1 | Effect [30]: 28.3 | Effect [31]: 14.4 | inhibition [32]: 53%
Structure (SMILES): CCC(c1cccc(O)c1)C(CC)c1cccc(O)c1 (stereo in doubt; 20)
Tumors (Rattus norvegicus [20]): 35% | Tumors (Rattus norvegicus [21]): 21% | Tumors (Rattus norvegicus [22]): 10% | Tumors (Rattus norvegicus [23]): 19% | No. of tumors (Rattus norvegicus [24]): 30 | Cell number (MCF7 [25]): 5600 | Activity (Mus musculus [26]): inactive | Activity (Mus musculus [27]): inactive | No. of tumors (Rattus norvegicus [33]): 37
